# Data as given in ChEMBL document CHEMBL1146584, “Renieramycin J, a highly cytotoxic tetrahydroisoquinoline alkaloid, from a marine sponge Neopetrosia sp” (J Nat Prod, 2003).
# Calls of active or inactive are those of the source. The rule behind the calls is not given here.
# Legend:
# 3Y1 cell line [1] = assay: Induction of morphological changes in rat 3Y1 cells assessed as cell shrinkage at 86 nM after 6 hrs by phase contrast microscopy; type: functional, cell-based
# In short: (§1)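 Rat 3Y1 cells exposed to 86 nM; nucleoli (shrinkage or loss) and filopodial development inspected at 6 h.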
# 3Y1 cell line [2] = assay: Induction of morphological changes in rat 3Y1 cells assessed as disappearance of nucleoli at 86 nM after 6 hrs by phase contrast microscopy; type: functional, cell-based; in short: as §1
# 3Y1 cell line [3] = assay: Induction of morphological changes in rat 3Y1 cells assessed as filopodial development; type: functional, cell-based; in short: as §1
# 3Y1 cell line [4] = assay: Induction of morphological changes in rat 3Y1 cells assessed as increase in dead cell number after 12 hrs by light microscopy; type: functional, cell-based
# In short: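 3Y1 cells kept under continued exposure; cellular boundaries and dead-cell numbers inspected at 12 h and followed to day five under a light microscope.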
# 3Y1 cell line [5] = assay: Induction of morphological changes in rat 3Y1 cells assessed as cell rounding at 1.7 uM after 6 hrs; type: functional, cell-based
# In short: (§2)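 3Y1 cells exposed to 1.7 μM; cell rounding scored at 6 h, proportion of dead cells estimated within 24 h.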
# 3Y1 = assay: Induction of morphological changes in rat 3Y1 cells assessed as cell death at 1.7 uM after 24 hrs; type: functional, cell-based; in short: as §2
# [6] = Cytotoxicity against rat 3Y1 cells after 72 hrs by MTT assay; type: functional, cell-based; settings: 3Y1, 72 h
# HeLa = assay: Cytotoxicity against human HeLa cells after 72 hrs by MTT assay; type: functional, cell-based
# P388 = assay: Cytotoxicity against mouse P388 cells after 72 hrs by MTT assay; type: functional, cell-based; settings: P388, 72 h
# [7] = Induction of morphological changes in rat 3Y1 cells assessed as cell death at 1.7 uM after 24 hrs
smiles,measurement,setting,value
C/C=C(/C)C(=O)OC[C@H]1C2=C(C[C@H]3[C@H]4c5c(O)c(OC)c(C)c(O)c5[C@H](O)[C@@H]([C@H](O)N13)N4C)C(=O)C(C)=C(OC)C2=O [RENIERAMYCIN J],Activity,3Y1 cell line [1],Active
same,Activity,3Y1 cell line [2],Active
same,Activity,3Y1 cell line [3],Active
same,Activity,3Y1 cell line [4],Active
same,Activity,3Y1 cell line [5],Active
same,Activity,3Y1,Active
same,IC50,[6],5.3 nM
same,IC50,HeLa,12.3 nM
same,IC50,P388,0.53 nM
same,Activity,[7],90%
